From ChEMBL document CHEMBL4689842, “EUbOPEN Chemogenomics Library wave 1” (2021)

System: U2OS
Experiment: Multiplex assay against U2OS
Type: toxicity, cell-based
Conditions: human
Outline: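 Live cells carried four stains from seeding: Hoechst33342, BioTracker Green Microtubule Cytoskeleton Dye, MitoTracker Red and Annexin V Alexa Fluor 680. They were imaged on a CQ1 microscope at 37°C and 5% CO2 after compound addition. Using CellPathfinder machine-learning gating, cells were split into Hoechst high-intensity objects or normal cells, normal cells into healthy, pyknosed or fragmented nuclei, and pyknosed cells into mitotic or apoptotic; tubulin, mitochondrial-mass and membrane-permeability phenotypes are per cents of healthy-nucleus cells.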

[1] = 12 h, 1 µM, compound concentration 1 uM, replicate 1
[2] = 12 h, 1 µM, compound concentration 1 uM, replicate 2
[3] = 12 h, 10 µM, compound concentration 10 uM, replicate 1
[4] = 12 h, 10 µM, compound concentration 10 uM, replicate 2
[5] = 24 h, 1 µM, compound concentration 1 uM, replicate 1
[6] = 24 h, 1 µM, compound concentration 1 uM, replicate 2
[7] = 24 h, 10 µM, compound concentration 10 uM, replicate 1
[8] = 24 h, 10 µM, compound concentration 10 uM, replicate 2
[9] = 48 h, 1 µM, compound concentration 1 uM, replicate 1
[10] = 48 h, 1 µM, compound concentration 1 uM, replicate 2
[11] = 48 h, 10 µM, compound concentration 10 uM, replicate 1
[12] = 48 h, 10 µM, compound concentration 10 uM, replicate 2

CC(C)NCC(O)COc1ccc(CCOCC2CC2)cc1.Cl (stereo not drawn) [BETAXOLOL HYDROCHLORIDE]
Population Apoptotic (%) [1]: 60% | Population Fragmented Nuclei (%) [1]: 9% | Population Healthy Nuclei (%) [1]: 84% | Population Hoechst High Intensity Objects (%) [1]: 8% | Population Mitochondria Different-Phenotype (%) [1]: 14% | Population Mitotic Cells (%) [1]: 40% | Population Normal (%) [1]: 92% | Population Pyknosed Nuclei (%) [1]: 6% | Population Tubulin-Different-Phenotype (%) [1]: 12% | Total Cell Count [1]: 175 | Population Apoptotic (%) [2]: 100% | Population Fragmented Nuclei (%) [2]: 2% | Population Healthy Nuclei (%) [2]: 95% | Population Hoechst High Intensity Objects (%) [2]: 16% | Population Membrane Permeable-Phenotype (%) [2]: 6% | Population Mitochondria Different-Phenotype (%) [2]: 2% | Population Mitotic Cells (%) [2]: 0% | Population Normal (%) [2]: 83% | Population Pyknosed Nuclei (%) [2]: 2% | Population Tubulin-Different-Phenotype (%) [2]: 9% | Total Cell Count [2]: 55 | Population Apoptotic (%) [3]: 52% | Population Fragmented Nuclei (%) [3]: 14% | Population Healthy Nuclei (%) [3]: 69% | Population Hoechst High Intensity Objects (%) [3]: 5% | Population Membrane Permeable-Phenotype (%) [3]: 2% | Population Mitochondria Different-Phenotype (%) [3]: 64% | Population Mitotic Cells (%) [3]: 47% | Population Normal (%) [3]: 94% | Population Pyknosed Nuclei (%) [3]: 16% | Population Tubulin-Different-Phenotype (%) [3]: 53% | Total Cell Count [3]: 124 | Population Apoptotic (%) [4]: 23% | Population Fragmented Nuclei (%) [4]: 9% | Population Healthy Nuclei (%) [4]: 77% | Population Hoechst High Intensity Objects (%) [4]: 7% | Population Membrane Permeable-Phenotype (%) [4]: 5% | Population Mitochondria Different-Phenotype (%) [4]: 72% | Population Mitotic Cells (%) [4]: 76% | Population Normal (%) [4]: 92% | Population Pyknosed Nuclei (%) [4]: 13% | Population Tubulin-Different-Phenotype (%) [4]: 49% | Total Cell Count [4]: 107 | Population Apoptotic (%) [5]: 28% | Population Fragmented Nuclei (%) [5]: 8% | Population Healthy Nuclei (%) [5]: 83% | Population Membrane Permeable-Phenotype (%) [5]: 3% | Population Mitochondria Different-Phenotype (%) [5]: 10% | Population Mitotic Cells (%) [5]: 71% | Population Pyknosed Nuclei (%) [5]: 7% | Population Tubulin-Different-Phenotype (%) [5]: 8% | Total Cell Count [5]: 202 | Population Apoptotic (%) [6]: 33% | Population Fragmented Nuclei (%) [6]: 3% | Population Healthy Nuclei (%) [6]: 85% | Population Hoechst High Intensity Objects (%) [6]: 5% | Population Membrane Permeable-Phenotype (%) [6]: 4% | Population Mitochondria Different-Phenotype (%) [6]: 6% | Population Mitotic Cells (%) [6]: 66% | Population Normal (%) [6]: 94% | Population Pyknosed Nuclei (%) [6]: 10% | Population Tubulin-Different-Phenotype (%) [6]: 2% | Total Cell Count [6]: 59 | Population Apoptotic (%) [7]: 57% | Population Fragmented Nuclei (%) [7]: 13% | Population Healthy Nuclei (%) [7]: 70% | Population Hoechst High Intensity Objects (%) [7]: 6% | Population Membrane Permeable-Phenotype (%) [7]: 7% | Population Mitochondria Different-Phenotype (%) [7]: 59% | Population Mitotic Cells (%) [7]: 42% | Population Normal (%) [7]: 93% | Population Pyknosed Nuclei (%) [7]: 16% | Population Tubulin-Different-Phenotype (%) [7]: 31% | Total Cell Count [7]: 139 | Population Apoptotic (%) [8]: 40% | Population Fragmented Nuclei (%) [8]: 7% | Population Healthy Nuclei (%) [8]: 78% | Population Hoechst High Intensity Objects (%) [8]: 5% | Population Membrane Permeable-Phenotype (%) [8]: 5% | Population Mitochondria Different-Phenotype (%) [8]: 78% | Population Mitotic Cells (%) [8]: 60% | Population Normal (%) [8]: 94% | Population Pyknosed Nuclei (%) [8]: 15% | Population Tubulin-Different-Phenotype (%) [8]: 46% | Total Cell Count [8]: 106 | Population Apoptotic (%) [9]: 25% | Population Fragmented Nuclei (%) [9]: 8% | Population Healthy Nuclei (%) [9]: 81% | Population Membrane Permeable-Phenotype (%) [9]: 2% | Population Mitochondria Different-Phenotype (%) [9]: 7% | Population Mitotic Cells (%) [9]: 74% | Population Pyknosed Nuclei (%) [9]: 10% | Population Tubulin-Different-Phenotype (%) [9]: 6% | Total Cell Count [9]: 296 | Population Apoptotic (%) [10]: 50% | Population Fragmented Nuclei (%) [10]: 9% | Population Healthy Nuclei (%) [10]: 80% | Population Hoechst High Intensity Objects (%) [10]: 3% | Population Membrane Permeable-Phenotype (%) [10]: 5% | Population Mitochondria Different-Phenotype (%) [10]: 16% | Population Mitotic Cells (%) [10]: 50% | Population Normal (%) [10]: 96% | Population Pyknosed Nuclei (%) [10]: 9% | Population Tubulin-Different-Phenotype (%) [10]: 10% | Total Cell Count [10]: 87 | Population Apoptotic (%) [11]: 52% | Population Fragmented Nuclei (%) [11]: 19% | Population Healthy Nuclei (%) [11]: 68% | Population Hoechst High Intensity Objects (%) [11]: 4% | Population Membrane Permeable-Phenotype (%) [11]: 3% | Population Mitochondria Different-Phenotype (%) [11]: 34% | Population Mitotic Cells (%) [11]: 47% | Population Normal (%) [11]: 95% | Population Pyknosed Nuclei (%) [11]: 12% | Population Tubulin-Different-Phenotype (%) [11]: 21% | Total Cell Count [11]: 200 | Population Apoptotic (%) [12]: 54% | Population Fragmented Nuclei (%) [12]: 9% | Population Healthy Nuclei (%) [12]: 75% | Population Hoechst High Intensity Objects (%) [12]: 5% | Population Membrane Permeable-Phenotype (%) [12]: 9% | Population Mitochondria Different-Phenotype (%) [12]: 50% | Population Mitotic Cells (%) [12]: 45% | Population Normal (%) [12]: 94% | Population Pyknosed Nuclei (%) [12]: 15% | Population Tubulin-Different-Phenotype (%) [12]: 25% | Total Cell Count [12]: 152

Cc1[nH]c(/C=C2\C(=O)Nc3ccc(S(=O)(=O)N(C)c4cccc(Cl)c4)cc32)c(C)c1C(=O)N1CCN(C)CC1
Population Apoptotic (%) [1]: 66% | Population Fragmented Nuclei (%) [1]: 13% | Population Mitochondria Different-Phenotype (%) [1]: 58% | Population Mitotic Cells (%) [1]: 33% | Population Pyknosed Nuclei (%) [1]: 9% | Population Tubulin-Different-Phenotype (%) [1]: 80% | Total Cell Count [1]: 305 | Population Apoptotic (%) [2]: 100% | Population Fragmented Nuclei (%) [2]: 16% | Population Healthy Nuclei (%) [2]: 77% | Population Hoechst High Intensity Objects (%) [2]: 12% | Population Membrane Permeable-Phenotype (%) [2]: 12% | Population Mitochondria Different-Phenotype (%) [2]: 42% | Population Mitotic Cells (%) [2]: 0% | Population Normal (%) [2]: 87% | Population Pyknosed Nuclei (%) [2]: 6% | Population Tubulin-Different-Phenotype (%) [2]: 68% | Total Cell Count [2]: 90 | Population Apoptotic (%) [3]: 60% | Population Fragmented Nuclei (%) [3]: 12% | Population Healthy Nuclei (%) [3]: 76% | Population Hoechst High Intensity Objects (%) [3]: 8% | Population Membrane Permeable-Phenotype (%) [3]: 24% | Population Mitochondria Different-Phenotype (%) [3]: 68% | Population Mitotic Cells (%) [3]: 40% | Population Normal (%) [3]: 91% | Population Pyknosed Nuclei (%) [3]: 11% | Total Cell Count [3]: 147 | Population Apoptotic (%) [4]: 25% | Population Fragmented Nuclei (%) [4]: 10% | Population Healthy Nuclei (%) [4]: 74% | Population Hoechst High Intensity Objects (%) [4]: 12% | Population Membrane Permeable-Phenotype (%) [4]: 40% | Population Mitochondria Different-Phenotype (%) [4]: 97% | Population Mitotic Cells (%) [4]: 75% | Population Normal (%) [4]: 87% | Population Pyknosed Nuclei (%) [4]: 16% | Population Tubulin-Different-Phenotype (%) [4]: 100% | Total Cell Count [4]: 70 | Population Apoptotic (%) [5]: 73% | Population Fragmented Nuclei (%) [5]: 11% | Population Healthy Nuclei (%) [5]: 77% | Population Hoechst High Intensity Objects (%) [5]: 9% | Population Membrane Permeable-Phenotype (%) [5]: 7% | Population Mitochondria Different-Phenotype (%) [5]: 51% | Population Mitotic Cells (%) [5]: 26% | Population Normal (%) [5]: 90% | Population Pyknosed Nuclei (%) [5]: 11% | Population Tubulin-Different-Phenotype (%) [5]: 61% | Total Cell Count [5]: 272 | Population Apoptotic (%) [6]: 100% | Population Fragmented Nuclei (%) [6]: 18% | Population Healthy Nuclei (%) [6]: 72% | Population Hoechst High Intensity Objects (%) [6]: 8% | Population Membrane Permeable-Phenotype (%) [6]: 10% | Population Mitochondria Different-Phenotype (%) [6]: 40% | Population Mitotic Cells (%) [6]: 0% | Population Normal (%) [6]: 91% | Population Pyknosed Nuclei (%) [6]: 9% | Population Tubulin-Different-Phenotype (%) [6]: 55% | Total Cell Count [6]: 65 | Population Apoptotic (%) [7]: 82% | Population Fragmented Nuclei (%) [7]: 13% | Population Healthy Nuclei (%) [7]: 68% | Population Hoechst High Intensity Objects (%) [7]: 8% | Population Membrane Permeable-Phenotype (%) [7]: 46% | Population Mitochondria Different-Phenotype (%) [7]: 88% | Population Mitotic Cells (%) [7]: 17% | Population Normal (%) [7]: 91% | Population Pyknosed Nuclei (%) [7]: 17% | Population Tubulin-Different-Phenotype (%) [7]: 100% | Total Cell Count [7]: 140 | Population Apoptotic (%) [8]: 100% | Population Fragmented Nuclei (%) [8]: 17% | Population Healthy Nuclei (%) [8]: 73% | Population Membrane Permeable-Phenotype (%) [8]: 84% | Population Mitochondria Different-Phenotype (%) [8]: 100% | Population Mitotic Cells (%) [8]: 0% | Population Pyknosed Nuclei (%) [8]: 9% | Total Cell Count [8]: 71 | Population Apoptotic (%) [9]: 80% | Population Fragmented Nuclei (%) [9]: 18% | Population Healthy Nuclei (%) [9]: 70% | Population Hoechst High Intensity Objects (%) [9]: 4% | Population Membrane Permeable-Phenotype (%) [9]: 10% | Population Mitochondria Different-Phenotype (%) [9]: 32% | Population Mitotic Cells (%) [9]: 19% | Population Normal (%) [9]: 95% | Population Pyknosed Nuclei (%) [9]: 11% | Population Tubulin-Different-Phenotype (%) [9]: 30% | Total Cell Count [9]: 261 | Population Apoptotic (%) [10]: 25% | Population Fragmented Nuclei (%) [10]: 16% | Population Healthy Nuclei (%) [10]: 77% | Population Hoechst High Intensity Objects (%) [10]: 14% | Population Membrane Permeable-Phenotype (%) [10]: 21% | Population Mitochondria Different-Phenotype (%) [10]: 30% | Population Mitotic Cells (%) [10]: 75% | Population Normal (%) [10]: 85% | Population Pyknosed Nuclei (%) [10]: 5% | Population Tubulin-Different-Phenotype (%) [10]: 37% | Total Cell Count [10]: 62 | Population Fragmented Nuclei (%) [11]: 24% | Population Healthy Nuclei (%) [11]: 50% | Population Hoechst High Intensity Objects (%) [11]: 7% | Population Membrane Permeable-Phenotype (%) [11]: 76% | Population Mitochondria Different-Phenotype (%) [11]: 91% | Population Normal (%) [11]: 92% | Population Pyknosed Nuclei (%) [11]: 24% | Total Cell Count [11]: 186 | Population Apoptotic (%) [12]: 100% | Population Fragmented Nuclei (%) [12]: 14% | Population Healthy Nuclei (%) [12]: 72% | Population Hoechst High Intensity Objects (%) [12]: 15% | Population Membrane Permeable-Phenotype (%) [12]: 88% | Population Mitochondria Different-Phenotype (%) [12]: 100% | Population Mitotic Cells (%) [12]: 0% | Population Normal (%) [12]: 84% | Population Pyknosed Nuclei (%) [12]: 12% | Population Tubulin-Different-Phenotype (%) [12]: 100% | Total Cell Count [12]: 84
